Experimental data reported in publication PMC10412738 (Cell reports, 2023).

How the values were obtained:
NOS2 RNA in RB383 cells = experiment: NOS2 RNA by qRT-PCR, RB383; format: cell-based; details: n = 3; for NOS2 RNA induction: RB383 cells, 1 μg/mL, qRT-PCR; for NOS2 RNA induction following SFRP2 silencing: 12 h
[1] = system: phosphorylated CREB (phospho-serine 133) in RB383 cells; experiment: Phosphorylated CREB by immunoblotting, RB383; format: cell-based; details: for phosphorylated CREB induction: RB383 cells, 1 μg/mL, immunoblotting
RB383 cells = experiment: Cell proliferation; format: cell-based; details: for inhibition of proliferation: RB383 cells, 1 μg/mL, IncuCyte
Y79 cells [2] = experiment: Cell proliferation; format: cell-based; details: for growth arrest following SFRP2 silencing, Wnt inhibitors: 1 μM, SFRP2 siRNA
Outline: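 SFRP2 or control siRNA transfected with Lipofectamine RNAiMAX, then cells given recombinant human SFRP2 at 250 ng/mL or left untreated. Proliferation tracked by IncuCyte live-cell imaging. RB383 were grown in IMDM with 10% FBS, 10 μg/mL insulin and 55 μM β-mercaptoethanol; Y79 in RPMI-1640 with 10% FBS.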

[3] = system: ARPE-19 retinal pigment epithelial cells; experiment: Cell proliferation; format: cell-based, human; details: 1 μg/mL, IncuCyte
[4] = system: NO production in RB383 cells; experiment: NO production, nitrate/nitrite colorimetric assay, RB383; format: cell-based; details: n = 3; for NO production: RB383 cells, 1 μg/mL, NO in the CM; for NO production following SFRP2 silencing: CM, 12 h
Outline: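 Test peptides (12-mer SFRP2 binders from phage display) added to RB383 at 1 μg/mL. At the indicated time points, NO in the conditioned medium was measured by nitrite/nitrate colorimetric assay; n = 3.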

[5] = system: NO production in Y79 cells; experiment: NO production, nitrate/nitrite colorimetric assay, Y79; format: cell-based; details: 2 μM, CM and cell lysate, n = 3
Outline: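 Y79 retinoblastoma cells were exposed to a small-molecule SFRP inhibitor at 2 μM. At the indicated times, NO production was measured in conditioned medium and in cell lysate by nitrite/nitrate colorimetric assay. n = 3; data given as mean ± SEM.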

SFRP1 = details: cited from earlier work
p21 in RB383 cells = experiment: p21 induction following SFRP2 silencing, immunoblotting, RB383; format: cell-based; details: 1 μM carboxy-PTIO, 5 μM NS-2028, or 2.5 μM KT5823
Outline: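 In RB383 cells transfected with SFRP2 or control siRNA, treatment was none, 1 μM carboxy-PTIO, 5 μM NS-2028 or 2.5 μM KT5823. p21 protein was then assessed by SDS-PAGE immunoblotting of whole-cell lysate.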

retinoblastoma cells = experiment: Rescue of growth inhibition following SFRP2 silencing; format: cell-based; details: SFRP2 siRNA
Outline: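 Retinoblastoma cell lines transfected with SFRP2 or control siRNA (RNAiMAX), then exposed to 5 μM NS-2028 (sGC inhibitor) or 2.5 μM KT5823 (PKG inhibitor), or left untreated. Proliferation measured by IncuCyte live-cell imaging.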

[6] = system: SFRP2 RNA in retinoblastoma cells; experiment: SFRP2 RNA silencing in retinoblastoma; format: cell-based; details: n = 3
[7] = molecular target: Recombinant human CXADR protein (3336-CX-050, R&D Systems) (human) (UniProt P78310); experiment: MST
CXADR = experiment: Co-immunoprecipitation of SFRP2 with endogenous CXADR in 293T cells; format: binding; details: C-terminally FLAG-tagged SFRP2, 293T cells
Outline: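 FLAG-tagged constructs (C-terminally FLAG-tagged SFRP2 in pcDNA3) were transfected by calcium phosphate co-precipitation into 293T cells grown in DMEM with 10% fetal bovine serum. Anti-FLAG immunoprecipitation was followed by SDS-PAGE and anti-CXADR immunoblotting for endogenous CXADR.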

Y79 cells [8] = experiment: Ligand-binding assay of SFRP2-FLAG to Y79 cells; details: anti-FLAG immunoblotting after washing
Outline: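 C-terminally FLAG-tagged SFRP2 was secreted from transfected 293T cells. It was incubated with Y79 cells previously transfected (Lipofectamine RNAiMAX) with CXADR siRNA or control siRNA. Cells were washed to remove unbound protein and lysed. Whole-cell lysate went to SDS-PAGE and anti-FLAG immunoblotting. CXADR knockdown was confirmed by immunoblotting.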

[9] = system: CXADR-overexpressing Y79 cells; experiment: Cell proliferation of CXADR-overexpressing Y79 cells; format: cell-based; details: 250 ng/mL recombinant SFRP2
Outline: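 Y79 cells were infected with pCDH1-puro lentivirus (made in 293T) carrying CXADR cDNA or empty vector, then selected in 5 μg/mL puromycin for 48 h. Expression was checked by anti-CXADR immunoblot. Cells were treated with recombinant SFRP2 at 250 ng/mL or left untreated, and proliferation was monitored by IncuCyte.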

[10] = system: NO production in CXADR-overexpressing Y79 cells; experiment: NO production in CXADR-overexpressing Y79 cells; format: cell-based; details: 250 ng/mL recombinant SFRP2, n = 3
recombinant CXADR = experiment: Microscale thermophoresis of SFRP2-CXADR interaction; format: binding, human; details: read-out: KD of SFRP2-CXADR interaction, labeled CXADR, PBS/0.005% Tween 20, 30-min incubation at room temperature, Monolith NT.115
Outline: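 Recombinant human CXADR was fluorescently labelled with the RED-NHS second-generation dye kit. It was mixed with recombinant human SFRP2, incubated, and loaded into capillary chips. KD was derived from microscale thermophoresis affinity analysis.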

Which “NOS2 RNA induction” value (NOS2 RNA in RB383 cells) does the source give for HNPFTFFGPMFY [peptide I] here?
The value was “rapidly induced”.

And the “phosphorylated CREB induction” value [1]?
The value was “rapidly induced phosphorylated CREB”.

What about the inhibition of proliferation (RB383 cells) of the same molecule?
The inhibition of proliferation was “strongly inhibited proliferation of retinoblastoma cells”.

What about the inhibition of proliferation (Y79 cells [2]; 1 μg/mL, IncuCyte) of the same molecule?
The inhibition of proliferation was “strongly inhibited proliferation of retinoblastoma cells”.

And the “growth of ARPE-19 cells” value [3]?
The value was “do not inhibit the growth of retinal pigment epithelial cells”.

And the NO production [4]?
The NO production was “rapidly induced”.

With Oc1nc(-c2ccc(C(F)(F)F)cc2)nc2c1CSCC2 [XAV939] as the molecule, how does the “growth arrest following SFRP2 silencing, Wnt inhibitors” value (Y79 cells [2]) read?
The value was “did not rescue the growth arrest of retinoblastoma cells following SFRP2 silencing”.

Which NO generation [5] does the source give for O=S(=O)(NC1CCNCC1)c1cc(S(=O)(=O)c2ccccc2)ccc1C(F)(F)F [WAY-316606] here?
Its NO generation is “rapidly induces NO generation in retinoblastoma cells”.

And the inhibition of proliferation (Y79 cells [2]; dose range in figure, IncuCyte)?
The inhibition of proliferation was “efficiently inhibited retinoblastoma cell proliferation in a dose-dependent manner”.

What about the “inhibition of SFRP1” value (SFRP1) of the same molecule?
Its value is “potent inhibitor of SFRP1”.

With O=c1onc2n1-c1cc(Br)ccc1OC2 [NS-2028] as the molecule, how does the “p21 induction following SFRP2 silencing” value (p21 in RB383 cells) read?
Its value is “abolished”.

What about the “growth inhibition following SFRP2 silencing (rescue), sGC inhibitor” value (retinoblastoma cells; 5 μM) of the same molecule?
The value was “abolished”.

Which “p21 induction following SFRP2 silencing” value (p21 in RB383 cells) does the source give for COC(=O)[C@@]1(OC)C[C@H]2O[C@]1(C)n1c3ccccc3c3c4c(c5c6ccccc6n2c5c31)C(=O)N(C)C4 [KT5823] here?
Its value is “abolished”.

What about the “growth inhibition following SFRP2 silencing (rescue), PKG inhibitor” value (retinoblastoma cells; 2.5 μM) of the same molecule?
The value was “abolished”.

Which “growth inhibition following SFRP2 silencing (rescue), pan-NOS inhibitor” value (retinoblastoma cells; concentrations in figure) does the source give for [H]/N=C(/NC)NCCC[C@H](N)C(=O)O [L-NMMA] here?
Its value is “abolished growth inhibition following SFRP2 silencing”.

Which results are given for HGWASLLNYSWY [peptide II]?
NOS2 RNA induction (NOS2 RNA in RB383 cells): rapidly induced; phosphorylated CREB induction [1]: rapidly induced phosphorylated CREB; inhibition of proliferation (RB383 cells): strongly inhibited proliferation of retinoblastoma cells; inhibition of proliferation (Y79 cells [2]; 1 μg/mL, IncuCyte): strongly inhibited proliferation of retinoblastoma cells; growth of ARPE-19 cells [3]: do not inhibit the growth of retinal pigment epithelial cells; NO production [4]: rapidly induced

What does the source list for O=S(=O)(NCCNC/C=C/c1ccc(Br)cc1)c1cccc2cnccc12 [H89]?
NOS2 RNA induction following SFRP2 silencing (NOS2 RNA in RB383 cells; RB383, 5 μM H89, SFRP2 siRNA): abolished; CREB phosphorylation following SFRP2 silencing ([1]; RB383, 5 μM H89, SFRP2 siRNA, 48 h): abolished CREB phosphorylation; growth inhibition following SFRP2 silencing (RB383 cells; RB383, 5 μM H89, SFRP2 siRNA): abolished; NO production following SFRP2 silencing ([4]; RB383, 5 μM H89, SFRP2 siRNA): abolished

With CC1(C)N([O])C(c2ccc(C(=O)O)cc2)=[N+]([O-])C1(C)C [carboxy-PTIO] as the molecule, how does the “p21 induction following SFRP2 silencing” value (p21 in RB383 cells) read?
The value was “abolished”.

What about the “effect on SFRP2 silencing” value [6] of the same molecule?
Its value is “did not affect SFRP2 silencing”.

And the “growth inhibition following SFRP2 silencing (rescue), NO scavenger” value (retinoblastoma cells; 1 μM, all five retinoblastoma cell lines)?
Its value is “completely abolished SFRP2 silencing-induced growth inhibition in all five retinoblastoma cell lines”.

For Nc1ncc2c(n1)CC(c1ccco1)CC2=O (stereo not drawn) [NKY80], which “NOS2 RNA induction following SFRP2 silencing” value (NOS2 RNA in RB383 cells; RB383, 1 μM NKY80, SFRP2 siRNA) is on record?
Its value is “abolished NOS2 induction”.

And the “growth inhibition following SFRP2 silencing” value (RB383 cells; RB383, 1 μM NKY80, SFRP2 siRNA)?
The value was “abolished”.

What about the “NO production following SFRP2 silencing” value ([4]; RB383, 1 μM NKY80, SFRP2 siRNA) of the same molecule?
Its value is “abolished”.

Which “growth arrest following SFRP2 silencing, Wnt inhibitors” value (Y79 cells [2]) does the source give for O=C(CSc1nc2c(c(=O)n1-c1ccccc1)SCC2)Nc1ccc(-c2ccccc2)cn1 [IWP-L6] here?
The value was “did not rescue the growth arrest of retinoblastoma cells following SFRP2 silencing”.

For CC(=O)N[C@@H](C(=O)O)C(C)(C)SN=O (racemic) [SNAP], which “retinoblastoma growth, NO donor” value (Y79 cells [2]; concentrations in figure, IncuCyte) is on record?
Its value is “inhibited retinoblastoma growth in a dose-dependent manner”.

B1: Recombinant human SFRP2 protein (6838-FR-025, R&D Systems) (ligand)
chain: LFLFGQPDFSYKRSNCKPIPANLQLCHGIEYQNMRLPNLLGHETMKEVLEQAGAWIPLVMKQCHPDTKKFLCSLFAPVCLDDLDETIQPCHSLCVQVKDRCAPVMSAFGFPWPDMLECDRFPQDNDLCIPLASSDHLLPATEEAPKVCEACKNKNDDDNDIMETLCKNDFALKIKVKEITYINRDTKIILETKSKTIYKLNGVSERDLKKSVLWLKDSLQCTCEEMNDINAPYLVMGQKQGGELVITSVKRWQKGQREFKRISRSIRKLQC
With B1 as the molecule, how does the Kd [7] read?
Its Kd is 11.9 nM.

B2: SFRP2-FLAG: C-terminally FLAG-tagged SFRP2 produced by transfection in 293T cells (protein)
chain: B1 chain
modifications: left off: FLAG, C-terminal, kept
Which “co-immunoprecipitation with CXADR” value (CXADR) does the source give for B2 here?
Its value is “specifically co-immunoprecipitated with CXADR”.

And the “SFRP2-FLAG binding to Y79 cells” value (Y79 cells [8])?
The value was “bound to Y79 cells, and this binding was abolished by siRNA-mediated silencing of CXADR”.

B3: recombinant SFRP2: Recombinant human SFRP2 protein (R&D Systems) (protein)
chain: B1 chain
modifications: left off: FLAG, C-terminal, kept
What does the source list for B3?
proliferation of CXADR-overexpressing cells [9]: rescue of proliferation; NO generation in CXADR-overexpressing cells [10]: rapidly abolished; Kd (recombinant CXADR): 11.9 nM
